Screening data (PubChem BioAssay)
NPY-Y2 antag: NPY-Y2 (human) receptor antagonism; NPY-Y2 expressing cells, antagonist mode; P49146; AID 793; 140,000 compounds, 0.99% hits; inhibition, % at 2.7 µM; in the data active = inhibition above about 17%;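 also: 0% = vehicle with agonist challenge and 100% = reference antagonist with challenge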
Target sequence (P49146 whole entry, looked up): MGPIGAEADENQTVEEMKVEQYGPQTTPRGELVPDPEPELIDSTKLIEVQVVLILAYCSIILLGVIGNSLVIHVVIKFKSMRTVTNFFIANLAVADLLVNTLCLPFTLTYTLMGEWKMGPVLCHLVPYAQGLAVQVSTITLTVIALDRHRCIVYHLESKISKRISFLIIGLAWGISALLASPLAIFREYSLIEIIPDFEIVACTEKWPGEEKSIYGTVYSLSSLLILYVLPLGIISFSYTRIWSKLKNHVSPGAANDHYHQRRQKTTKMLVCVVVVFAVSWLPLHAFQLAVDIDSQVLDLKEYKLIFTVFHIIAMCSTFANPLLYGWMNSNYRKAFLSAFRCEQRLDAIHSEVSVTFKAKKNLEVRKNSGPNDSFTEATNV
NPY-Y1 antag: NPY-Y1 (human) receptor antagonism; 200,000 compounds, 1% hits; P25929; inhibition, % at 3.6 µM; AID 1040; HEK293-CNG Y1 cells, membrane potential fluorescence; NPY at EC95, then isoproterenol;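 active = inhibition above the campaign mean inhibition of all tested compounds plus 3 SD, cut at about 20% in these data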;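 also: 0% = DMSO wells given NPY plus isoproterenol and 100% = isoproterenol alone without NPY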
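Assay system: HEK293 Y1/CNG channel cell line; Doses: single compound dose of 3.6 µM, 0.4% DMSO; Timing: dye 3 h, compound 60 min room temperature, stimulation 45 min; Technique: Membrane-potential fluorescent dye readout; Measure: % inhibition of NPY effect.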
NPY1 pot ag: potentiators or agonists of human neuropeptide Y receptor Y1; AID 1304; 220,000 compounds, 0.37% hits; activation, % at 3.6 µM; NPY-Y1 expressing cells, potentiator/agonist activation; in the data active = activation above about 33%, passing the limit was not always enough;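 also: cells stimulated with NPY at EC10 then isoproterenol at EC100; 0% = low agonist plus stimulus and 100% = saturating agonist plus stimulus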
EP2 mod: EP2 receptor (human) modulation. P43116. EP2-expressing cells, cAMP HTRF FRET, PGE2 co-stimulation. induction, % at 25 µM. 260,000 compounds, 0.83% hits;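 active = compounds whose cAMP rise, as percent of the full-agonist control response, exceeds 60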;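 also: rat C6 glioma line stably carrying human EP2 under a CMV promoter; the protocol text gives 20 µM as final concentration; 100% = response of wells given 1 µM PGE2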
Target sequence (P43116 whole entry, looked up): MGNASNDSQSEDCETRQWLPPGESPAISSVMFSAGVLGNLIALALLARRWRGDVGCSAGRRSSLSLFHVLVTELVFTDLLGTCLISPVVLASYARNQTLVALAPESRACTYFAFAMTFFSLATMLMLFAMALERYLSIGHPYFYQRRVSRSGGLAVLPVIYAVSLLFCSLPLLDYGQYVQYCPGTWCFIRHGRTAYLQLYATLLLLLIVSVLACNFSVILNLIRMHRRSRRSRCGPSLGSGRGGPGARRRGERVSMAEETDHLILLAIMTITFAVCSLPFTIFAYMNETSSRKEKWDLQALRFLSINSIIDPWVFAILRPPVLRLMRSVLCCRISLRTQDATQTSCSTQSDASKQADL
PGE2 EP2 inh: blocks the human prostaglandin E2 receptor EP2; inhibition, % at 25 µM; C6 glioma cells expressing human EP2, cAMP TR-FRET; cells stimulated with saturating PGE2; P43116; AID 1422; 260,000 compounds, 0.52% hits;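 active = percent inhibition above 40 after rounding to a whole number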;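 also: rat C6 glioma host cells with rolipram phosphodiesterase inhibitor present; the protocol text gives 20 µM as final concentration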
NPY2 pot ag: potentiates or activates human NPY-Y2 receptor; P49146; cells expressing NPY-Y2, potentiator/agonist read-out; activation, % at 3.6 µM; 220,000 compounds, 0.45% hits; in the data active = activation above about 27%;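 also: cells stimulated with NPY near EC25 plus isoproterenol at EC100; 0% = vehicle plus submaximal agonist and 100% = vehicle plus saturating agonist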
NPY-Y2 confirm: confirmation of human NPY-Y2 receptor potentiators or agonists; AID 1539; 450 compounds, 20% hits; activation, % at 3.6 µM; shares compounds with NPY2 pot ag; cell-based NPY-Y2 potentiator/agonist assay; in the data active = activation above about 33%
NPY-Y1 counter: NPY-Y1 potentiation or agonism as NPY-Y2 counter-screen. shares compounds with NPY2 pot ag. Y1 HEK293-CNG cells, membrane potential fluorescence. activation, % at 3.6 µM. 450 compounds, 20% hits; in the data active = activation above about 45%;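 also: cells stimulated with submaximal NPY then isoproterenol with phosphodiesterase inhibitor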
NPY-Y1 ag 2: human NPY-Y1 agonism as NPY-Y2 potentiator counter-screen | shares compounds with NPY2 pot ag | HEK293 Y1-CNGC, membrane potential fluorescence | activation, % at 3.6 µM | 450 compounds, 37% hits;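 active = activation above the mean of DMSO-only control wells plus 3 SD, cut at about 18% in these data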;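 also: cells stimulated with 1 µM isoproterenol plus the PDE inhibitor Ro 20-1724; 0% = isoproterenol with DMSO and no NPY and 100% = 40 nM NPY; Y1 agonists lower the membrane potential dye signal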
CNGC inhibitor: cyclic nucleotide gated channel inhibition as counter-screen; HEK293-CNG parental, isoproterenol cAMP, membrane potential fluorescence; shares compounds with NPY2 pot ag; 450 compounds, 32% hits; inhibition, % at 3.6 µM;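 active = inhibition above the control-well mean plus 3 SD of those wells, cut at about 22% in these data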;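 also: 0% = DMSO with isoproterenol and 100% = DMSO without isoproterenol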
NPY-Y2 ag 2: NPY-Y2 agonism, counter-screen for Y2 potentiators; shares compounds with NPY2 pot ag; HEK293 Y2/CNGC cells, membrane potential fluorescence, agonist mode; activation, % at 3.6 µM; 450 compounds, 56% hits;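 active = activation above the mean of solvent-only control wells plus 3 SD, cut at about 10% in these data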;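 also: cells stimulated by isoproterenol with no NPY added so direct agonism is tested; 0% = DMSO with isoproterenol alone and 100% = NPY at EC100 plus isoproterenol; agonism lowers probe fluorescence through less cAMP and CNG channel opening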
An asterisk follows results filed as active. A selection: hits, their analogues and other compounds. The true share with any hit is near 2.8%.

Results for COc1ccc(COCC(O)CN(Cc2ccccc2)C(C)C)cc1OC (configuration not stated) ?
NPY-Y1 antag: 2; NPY1 pot ag: 3; EP2 mod: -9; PGE2 EP2 inh: -1; NPY2 pot ag: 4

Results for Cc1cc(-c2cnc(C)nc2C2CCCN(CC(N)=O)C2)on1 (configuration not stated) ?
EP2 mod: 7

Results for CC1(C)C=C(c2ccc(O)cc2)CC(C)(C)N1 ?
NPY-Y2 antag: 0; NPY-Y1 antag: -2; NPY1 pot ag: 23; EP2 mod: -2; PGE2 EP2 inh: -5; NPY2 pot ag: 36*; NPY-Y2 confirm: 0; NPY-Y1 counter: -1; NPY-Y1 ag 2: -11; CNGC inhibitor: 2; NPY-Y2 ag 2: 6

How did O=C(Nc1ccc(Cl)cc1)C1CCC(=O)N1Cc1ccccc1Cl (configuration not stated) do in these assays?
NPY-Y2 antag: 0; NPY-Y1 antag: -5; NPY1 pot ag: 10; EP2 mod: 5; PGE2 EP2 inh: 15; NPY2 pot ag: -2

Results for O=C(C1CCCO1)N1CCC[C@H]1Cn1nc(-c2ccc(F)cc2)ccc1=O (some centres not stated) ?
EP2 mod: -14; PGE2 EP2 inh: 5

Results for Cc1csc(=Nc2cccnc2)n1CC1CCCCC1 ?
NPY-Y2 antag: 4; NPY-Y1 antag: 0; NPY1 pot ag: 6; EP2 mod: 31; PGE2 EP2 inh: 22; NPY2 pot ag: -8

How did CC(C)c1ccc(NC(=O)c2csnn2)cc1 do in these assays?
NPY-Y2 antag: -3; NPY-Y1 antag: 4; NPY1 pot ag: 31; EP2 mod: 4; PGE2 EP2 inh: 5; NPY2 pot ag: 1

How did Oc1ccc(O)c(Cc2nc3ccccc3s2)c1 do in these assays?
NPY-Y1 antag: -2; NPY1 pot ag: 27; EP2 mod: -21; PGE2 EP2 inh: 7; NPY2 pot ag: 29*; NPY-Y2 confirm: 6; NPY-Y1 counter: 12; NPY-Y1 ag 2: 8; CNGC inhibitor: 11; NPY-Y2 ag 2: 5

What do the screens show for `O=C(N/N=C/c1ccc(OC(F)F)cc1)c1cccc(S(=O)(=O)N2CCOCC2)c1`?
NPY-Y1 antag: 0; NPY1 pot ag: 10; EP2 mod: -33; PGE2 EP2 inh: 0; NPY2 pot ag: 57*; NPY-Y2 confirm: 1; NPY-Y1 counter: -3; NPY-Y1 ag 2: 3; CNGC inhibitor: 3; NPY-Y2 ag 2: 10*

How did Cc1sc2ncn(CC(=O)N3CCCCC3)c(=O)c2c1-c1ccc(F)cc1 do in these assays?
EP2 mod: 7; PGE2 EP2 inh: 12

Results for CCOC(=O)c1[nH]c2ccc(F)cc2c1NC(=O)CN1CCN(C/C=C/c2ccccc2)CC1 ?
NPY-Y2 antag: -1; NPY-Y1 antag: -2; NPY1 pot ag: 29; EP2 mod: -48; NPY2 pot ag: 38*; NPY-Y2 confirm: 67*; NPY-Y1 counter: 90*; NPY-Y1 ag 2: 68*; CNGC inhibitor: 71*; NPY-Y2 ag 2: 53*

What do the screens show for `CCN(CC)CCCN(C(=O)c1ccco1)c1nc(-c2ccc(C)cc2)cs1`?
NPY-Y1 antag: 11; NPY1 pot ag: 17; EP2 mod: 5; PGE2 EP2 inh: 9; NPY2 pot ag: 25*; NPY-Y2 confirm: 64*; NPY-Y1 counter: 65*; NPY-Y1 ag 2: 45*; CNGC inhibitor: 58*; NPY-Y2 ag 2: 62*

How did COc1ccc(CN2Cc3cc4cc5c(cc4nc3OCC2=O)OCO5)cc1 do in these assays?
EP2 mod: -46

What do the screens show for `COc1ccc(S(N)(=O)=O)cc1C(=O)NCCCN1CCN(c2ccccc2OC)CC1`?
NPY-Y2 antag: 2; NPY-Y1 antag: -2; NPY1 pot ag: 13; EP2 mod: 27; PGE2 EP2 inh: 13; NPY2 pot ag: 76*; NPY-Y2 confirm: -7; NPY-Y1 counter: 3; NPY-Y1 ag 2: -17; CNGC inhibitor: -6; NPY-Y2 ag 2: -1

Results for COc1cc(NC(=O)c2cc3ccccc3cc2O)c(OC)cc1Cl ?
NPY1 pot ag: 31; EP2 mod: -15; PGE2 EP2 inh: 4; NPY2 pot ag: 58*; NPY-Y2 confirm: 21; NPY-Y1 counter: -8; NPY-Y1 ag 2: -13; CNGC inhibitor: 4; NPY-Y2 ag 2: 12*

How did Oc1ccccc1N=Nc1nc(-c2ccccc2)c(-c2ccccc2)[nH]1 do in these assays?
NPY-Y2 antag: -9; NPY-Y1 antag: -2; NPY1 pot ag: 48; EP2 mod: -1; PGE2 EP2 inh: 25; NPY2 pot ag: 45*; NPY-Y2 confirm: 57*; NPY-Y1 counter: 69*; NPY-Y1 ag 2: 64*; CNGC inhibitor: 61*; NPY-Y2 ag 2: 63*

Results for O=C(CN1CCN(Cc2ccc(Cl)cc2)CC1)N/N=C/c1cccc(F)c1 ?
NPY1 pot ag: 16; EP2 mod: -43; PGE2 EP2 inh: 8; NPY2 pot ag: 99*; NPY-Y2 confirm: -6; NPY-Y1 counter: -6; NPY-Y1 ag 2: -14; CNGC inhibitor: 3; NPY-Y2 ag 2: 1

Results for N#CC1=C(N)Oc2n[nH]c(-c3ccncc3)c2C1c1ccsc1 (configuration not stated) ?
NPY-Y2 antag: 4; NPY-Y1 antag: -2; NPY1 pot ag: -13; EP2 mod: 4; PGE2 EP2 inh: 13; NPY2 pot ag: -8

Results for COc1ccc(CC2(CO)CCN(Cc3cccc(OC)c3OC)CC2)cc1 ?
NPY-Y1 antag: 7; NPY1 pot ag: -10; EP2 mod: -7; PGE2 EP2 inh: 5; NPY2 pot ag: -12

How did COc1cccc(CN2CCN(CCc3ccccc3)C(CCO)C2)c1OC (configuration not stated) do in these assays?
NPY-Y1 antag: 2; NPY1 pot ag: -7; EP2 mod: -23; PGE2 EP2 inh: 4; NPY2 pot ag: 1

How did O=[N+]([O-])c1cc(Cl)ccc1N1CCCC1 do in these assays?
NPY-Y1 antag: 7; NPY1 pot ag: 4; EP2 mod: 23; PGE2 EP2 inh: 9; NPY2 pot ag: -3

Results for COc1ccc(/C=c2/sc3n(c2=O)C(c2ccccc2OC)C2=C(N=3)c3ccccc3CC2)cc1O (configuration not stated) ?
NPY-Y2 antag: 1; NPY-Y1 antag: -9; NPY1 pot ag: 21; EP2 mod: 4; PGE2 EP2 inh: 8; NPY2 pot ag: 36*; NPY-Y2 confirm: 12; NPY-Y1 counter: 25; NPY-Y1 ag 2: 18*; CNGC inhibitor: 16; NPY-Y2 ag 2: 9

How did Cc1cc(NC(=O)Cc2ccccc2)ccc1NC(=O)c1ccco1 do in these assays?
EP2 mod: -11; PGE2 EP2 inh: 7
